Assay outcomes as filed in PubChem.
Only some compounds are listed: those with a hit (about 3.1% of all), similar ones and a draw of the others.
Apaf1 inhib – inhibitors of human Apaf-1 apoptosome. O14727. reconstituted apoptosome caspase-3 activity, DEVD-Rh110 fluorescence. inhibition, % at 20 µM. 0.71% of 330,000 active. AID 489030; active = inhibition of at least 40% at 20 µM;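 also: plate controls were DMSO wells for no effect and DEVD-CHO caspase inhibitor wells for full effect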
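System – cell-free apoptosome with Apaf-1, procaspase-3 and caspase-9 · Buffer or medium – pH 7.5 Hepes buffer with CHAPS, BSA, DTT · Also added – cytochrome c with DEVD-Rh110 · Times – 30 min compound preincubation, 50 min activation, room temperature · Technique – Rh110 fluorescence intensity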
PAFAH2 inh – inhibitors of human PAFAH2; Q99487; recombinant PAFAH2, FP-rhodamine activity probe, fluorescence polarization; inhibition, % at 3.39 µM; 0.99% of 340,000 active;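 active = inhibition above the mean over all tested compounds plus 3 SD, cut at about 30% in these data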;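 also: inhibitors block probe labeling of enzyme so polarization drops; 0% = enzyme with DMSO and 100% = wells lacking PAFAH2 protein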
pPAFAH inh – pPAFAH (human) enzyme inhibition; recombinant pPAFAH, FP-rhodamine probe fluorescence polarization; 1.5% of 330,000 active; AID 463082; Q13093; inhibition, % at 3.39 µM;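 active = inhibition above the mean inhibition across the screen plus 3 SD, cut at about 25% in these data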;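 also: inhibitors block binding of the rhodamine activity-based probe so polarization drops; 0% = enzyme with DMSO and 100% = wells lacking pPAFAH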
PAFAH1B2 FP inh – blocks human PAF acetylhydrolase 1b catalytic subunit 2; AID 492953; 1.2% of 340,000 active; recombinant PAFAH1B2, FP-rhodamine activity probe, fluorescence polarization; inhibition, % at 3.39 µM;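 active = inhibition above the mean of all tested compounds plus 3 SD, cut at about 24% in these data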;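 also: 0% = enzyme with DMSO and 100% = wells lacking PAFAH1B2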
PAFAH1B3 inh – inhibitors of human PAFAH1B3; Q15102; recombinant PAFAH1B3, FP-rhodamine probe, fluorescence polarization; inhibition, % at 3.39 µM; 0.28% of 340,000 active; AID 492972;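 active = inhibition above the screen-wide average of all tested compounds plus 3 SD, cut at about 25% in these data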;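 also: 0% = enzyme with DMSO only and 100% = wells lacking PAFAH1B3 protein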
The depositor's hits bear a star; nt = not tested or not shown.

SMILES	Apaf1 inhib	PAFAH2 inh	pPAFAH inh	PAFAH1B2 FP inh	PAFAH1B3 inh
O=C(O)C1CCN(C(=O)c2ccccc2Cl)CC1	-19.7	4.7	1.1	2.8	5.5
Cc1ccc(F)cc1NC(=O)CSc1nnc(CNC(=O)c2ccco2)n1C	8.7	5.1	4.0	1.5	2.6
Cc1ccc(N(CC(=O)NC2CCCCC2)C(=O)CNC(=O)c2ccco2)cc1C	11.4	1.8	-2.0	2.1	-8.5
O=C1CCc2cc(S(=O)(=O)Nc3ccc(F)cc3)ccc2N1	5.3	5.9	29.4*	-0.3	4.0
CC1CCN(S(=O)(=O)c2ccc3[nH]c(=O)c(=O)[nH]c3c2)CC1	-3.4	-8.2	2.5	60.3*	3.3
NC(=O)COC(=O)C12CC3CC(CC(O)(C3)C1)C2	2.5	8.9	3.9	2.9	5.3
CCOC(=O)c1c(C)[nH]c(C)c1C(=O)COC(=O)/C=C/c1ccccc1[N+](=O)[O-]	0.6	5.4	1.4	1.8	-1.6
CC(OC(=O)[C@@H]1CCCN1C(=O)c1cccs1)C(=O)Nc1cccc([N+](=O)[O-])c1 (some centres not stated)	4.9	1.2	5.4	4.0	9.3
CCCCNC(=O)C(C1CCCCC1)N(CCN(C)C)C(=O)CCCN1C(=O)NC(c2ccc(-c3ccccc3)cc2)C(C(=O)OCc2ccccc2)=C1C (configuration not stated)	64.3*	-2.5	8.4	-1.6	11.4
O=C1CCCC(O)=C1N=Nc1ccc(C(=O)O)cc1	-15.4	51.6*	31.2*	38.5*	50.5*
CC1=CC(=O)C=C/C1=C(/c1ccc(O)cc1C)c1ccccc1S(=O)(=O)O	6.1	-0.9	16.6	26.3*	2.4
COc1ccc(NS(=O)(=O)c2cccc(C(=O)NNC(=O)CNC(=O)c3ccccc3Cl)c2)cc1	nt	-6.7	nt	-4.2	3.8
CC(=O)C[C@H](O)CC(=O)[C@H]1OC(=O)CCCCCCCCc2ccccc21	3.8	-5.8	-1.3	37.2*	-10.3
Cc1ncc(N=Nc2ccccc2Cl)c(-c2ccccc2)n1	9.4	3.9	8.7	2.4	5.5
O=C(COc1ccc(S(=O)(=O)Nc2ccccc2)cc1)N1CCOCC1	2.4	5.1	27.3*	-2.4	2.8
CC(C)Cn1c(N)c(C(=O)NCCN2CCOCC2)c2nc3ccccc3nc21	-4.0	-3.4	6.6	6.5	0.7
O=C(NNC(=O)c1ccccc1F)c1cccc(-n2cccc2)c1	14.2	12.7	26.0*	2.3	0.2
Cc1ccc(CNC(=O)C2CCCN(S(=O)(=O)N3CC(C)CC(C)C3)C2)cc1 (configuration not stated)	10.3	4.4	3.9	-2.5	0.1
COc1cc(-c2nc(C(=O)NC3CCN(Cc4ccccc4)CC3)cc3c2[nH]c2ccccc23)cc(OC)c1OC	40.9*	-24.8	5.5	-2.6	-1.6
CC(=O)Nc1ccc(S(=O)(=O)NNC(=O)COc2cc(C)ccc2C(C)C)cc1	12.5	0.1	0.8	3.0	8.2
Cc1cc(C)c(C)c(S(=O)(=O)N2CCC(C(=O)OCC(=O)N3c4ccccc4NC(=O)C3(C)C)CC2)c1C	24.4	2.6	5.3	-0.2	6.9
CC(C)(c1ccc(O)cc1)c1ccc(O)cc1	8.6	-3.8	-9.1	48.0*	8.6
Cc1ccnc(NS(=O)(=O)c2ccc(NC(=O)Cc3cccs3)cc2)n1	2.6	15.1	33.8*	3.7	8.7
CCCCCCOC(=O)C(C#N)c1nc2ccccc2nc1N1CCOCC1 (configuration not stated)	21.3	5.1	-2.0	1.2	11.6
Cn1c(=O)oc2cc(S(=O)(=O)Nc3ccc(F)cc3)ccc21	0.0	1.0	25.7*	1.2	-5.5
SMILES	Apaf1 inhib	PAFAH2 inh	pPAFAH inh	PAFAH1B2 FP inh	PAFAH1B3 inh
Cc1ccc(CSc2nnc(NC(=O)C3COc4ccccc4O3)s2)cc1 (configuration not stated)	7.4	9.9	6.5	30.5*	12.2
S=C1NCCOCCNC(=S)NCCOCCOCCN1	0.7	5.6	25.5*	-2.8	0.1
CCOC(=O)C1(Cc2ccccc2C)CCCN(S(=O)(=O)CC)C1 (configuration not stated)	-10.7	5.1	4.9	0.5	4.2
CCc1ccccc1N(C)S(=O)(=O)c1ccc(-c2cc(C)no2)s1	11.0	3.5	0.9	3.6	4.6
CC(=O)c1ccc(N2CCN(C(=O)/C=C/c3ccc(S(=O)(=O)N4CCOCC4)cc3)CC2)cc1	1.8	0.0	32.5*	2.0	-0.1
O=c1ccc(NS(=O)(=O)c2ccccc2)cn1Cc1ccc(Cl)c(Cl)c1	2.6	5.4	25.8*	15.4	9.0
